Seven molecules from PubChem BioAssay AID588702 (Broad Institute, 2011) can be followed below.

The nature of assay [1]: HMLE_shGFP viability loss – cell-based, CellTiter-Glo luminescence, dry powder samples, counter-screen for breast cancer stem cell project, dose response (AID 588702). As to conditions: HMLE_shGFP viability, CellTiter-Glo luminescence, 72 h. Put shortly:
(§1)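 Material: HMLE mammary epithelial cells expressing shGFP, toxicity counterscreen line. Amount: 1000 HMLE_shGFP cells per well. Buffer or medium: serum-free screening medium for cell seeding. Doses: compound delivered to wells by pin transfer. Schedule: 24 h attachment, 72 h compound exposure. Detection: CellTiter-Glo luminescence. Controls: DMSO-only wells as negative control.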

Assay [2] has as its system HMLE_shGFP viability, CellTiter-Glo luminescence, 72 h. Described as above. Put shortly: as §1

The source made the active and inactive calls.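 The calls were made as follows: active = marked loss of luminescence, read as toxicity to breast epithelial cells carrying a control GFP hairpin; inactive = the rest.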

For `O=C(COc1ccc(Cl)cc1Cl)N/N=C/c1cnc[nH]1`, in assay [1], the outcome was inactive.
Broadly, the AC50 is the concentration giving half of the maximal activity seen. Consider `CC(C)(C)c1ccc2c(c1)OC(C(=O)N/N=C/c1ccc[nH]1)CO2` (configuration not stated), for which the AC50 in assay [2] was 21.1 µM.
On to `Cc1cc(Cl)ccc1OCC(=O)N/N=C/c1ccc[nH]1`, for which, in assay [2], the concentration at half-maximal activity (AC50) is 29.9 µM.
As to `O=C(COc1ccc(Cl)cc1Cl)N/N=C/c1ccc[nH]1`, the AC50 in assay [2] is 51.4 µM.
Turning to `O=C(COc1c(Cl)cc(Cl)cc1Cl)N/N=C/c1ccc[nH]1`, the result in assay [1] was inactive.
Consider `O=C(COc1cc(Cl)ccc1Cl)N/N=C/c1ccc[nH]1`, for which the half-maximal activity concentration (AC50) in assay [2] is 11.4 µM.
As for `O=C(N/N=C/c1ccc[nH]1)c1cc2ccccc2o1`, the concentration at half-maximal activity (AC50) in assay [2] is 378 µM.
